For this test, the target named is Signal transducer and activator of transcription 3 (Homo sapiens, UniProt P40763). As to the kind of experiment: Inhibition of IFN gamma-induced STAT3 (unknown origin) activation in HeLa-STAT3-Luc cells after 6 hrs by luciferase reporter gene assay. In short, it runs like this:
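HeLa-STAT3-Luc reporter cells (15 × 10⁴ cells/mL, DMEM with 10% FBS, 37 °C, 5% CO2) were preincubated with the compounds at rising concentrations, then stimulated with IFNγ for 6 h. Lysate luciferase is expressed as percent inhibition, with IFNγ-induced activity set as 100%.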
(A reporter such as luciferase makes a cellular process visible.)

The record followed here is BindingDB's records for doi:10.1021/acs.jnatprod.5b00637 (University of Eastern Piedmont, 2016).

Signal transducer and activator of transcription 3, sequence (P40763 whole entry): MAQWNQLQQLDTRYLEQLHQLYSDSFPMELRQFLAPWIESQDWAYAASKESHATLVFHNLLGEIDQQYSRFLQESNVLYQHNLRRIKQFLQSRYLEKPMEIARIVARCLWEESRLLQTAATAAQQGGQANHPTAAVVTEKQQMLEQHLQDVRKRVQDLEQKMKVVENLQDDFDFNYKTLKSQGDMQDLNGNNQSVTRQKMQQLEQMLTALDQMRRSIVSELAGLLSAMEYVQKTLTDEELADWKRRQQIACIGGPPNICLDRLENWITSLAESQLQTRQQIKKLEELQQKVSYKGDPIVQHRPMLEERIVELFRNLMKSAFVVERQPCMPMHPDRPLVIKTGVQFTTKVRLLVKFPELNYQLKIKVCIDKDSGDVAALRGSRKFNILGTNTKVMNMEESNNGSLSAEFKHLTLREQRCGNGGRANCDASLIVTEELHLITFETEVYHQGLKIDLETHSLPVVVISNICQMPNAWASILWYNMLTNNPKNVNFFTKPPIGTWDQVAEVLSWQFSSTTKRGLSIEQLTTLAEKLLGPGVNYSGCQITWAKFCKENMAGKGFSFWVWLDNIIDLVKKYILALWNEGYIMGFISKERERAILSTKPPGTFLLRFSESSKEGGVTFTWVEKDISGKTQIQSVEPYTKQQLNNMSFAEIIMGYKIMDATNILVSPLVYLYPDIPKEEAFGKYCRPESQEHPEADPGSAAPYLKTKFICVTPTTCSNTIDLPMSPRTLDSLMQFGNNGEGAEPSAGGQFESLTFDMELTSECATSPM

As for `CC(C)=CC(=O)C[C@H](C)c1ccc(C)cc1` [(+)-(S)-ar-turmerone], it took 14.2 µM to reach half-maximal inhibition (IC50).

Broadly, the IC50 is the midpoint of a concentration-inhibition curve.
